Experimental data reported in ChEMBL document CHEMBL4627265, “Optimization of 8-oxoadenines with toll-like-receptor 7 and 8 activity” (Bioorg Med Chem Lett, 2020).
pEC50: −log10 of the molar value. Activity calls are given as the source filed them. No cut-off for these calls is given here.

Legend:
Format in all cases: cell-based
Toll-like receptor 7 = biological target: T1, Toll-like receptor 7 (Homo sapiens, UniProt Q9NYK1); assay: Agonist activity at human TLR7 expressed in HEK293 cells assessed as induction of NFKappaB activity after 24 hrs by SEAP reporter gene assay
T1 sequence (Q9NYK1 whole entry): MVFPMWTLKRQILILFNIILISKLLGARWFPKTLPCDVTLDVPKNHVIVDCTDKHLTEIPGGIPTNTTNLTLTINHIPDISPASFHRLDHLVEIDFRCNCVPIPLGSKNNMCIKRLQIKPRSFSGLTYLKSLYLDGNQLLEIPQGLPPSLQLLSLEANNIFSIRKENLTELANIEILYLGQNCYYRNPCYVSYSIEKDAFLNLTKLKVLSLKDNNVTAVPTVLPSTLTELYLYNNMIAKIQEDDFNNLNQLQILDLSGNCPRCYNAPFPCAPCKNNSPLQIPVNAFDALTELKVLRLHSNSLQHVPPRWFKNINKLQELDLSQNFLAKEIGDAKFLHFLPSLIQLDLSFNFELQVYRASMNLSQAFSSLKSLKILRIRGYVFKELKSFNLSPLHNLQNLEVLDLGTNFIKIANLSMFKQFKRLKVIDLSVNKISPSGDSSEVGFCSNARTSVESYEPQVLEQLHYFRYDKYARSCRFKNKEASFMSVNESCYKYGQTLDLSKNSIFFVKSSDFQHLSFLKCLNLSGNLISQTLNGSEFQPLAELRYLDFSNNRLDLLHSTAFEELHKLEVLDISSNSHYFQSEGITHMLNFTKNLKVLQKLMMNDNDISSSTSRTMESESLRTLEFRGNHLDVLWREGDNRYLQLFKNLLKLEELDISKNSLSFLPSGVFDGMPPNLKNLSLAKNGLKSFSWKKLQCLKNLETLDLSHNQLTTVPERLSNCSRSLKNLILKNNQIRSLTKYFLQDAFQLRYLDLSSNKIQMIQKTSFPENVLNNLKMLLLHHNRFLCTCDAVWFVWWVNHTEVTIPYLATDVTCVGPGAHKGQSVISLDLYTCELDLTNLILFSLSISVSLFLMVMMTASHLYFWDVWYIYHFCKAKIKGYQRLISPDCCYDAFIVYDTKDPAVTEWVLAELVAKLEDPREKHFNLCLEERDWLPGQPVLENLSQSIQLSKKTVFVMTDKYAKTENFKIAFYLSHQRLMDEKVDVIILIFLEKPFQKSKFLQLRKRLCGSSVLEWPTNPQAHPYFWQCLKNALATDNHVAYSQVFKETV
Method in brief: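 HEK293 cells stably transfected with hTLR7 or hTLR8 plus an NFκB-driven SEAP reporter, treated 24 h with compound over a μM range; SEAP secretion read out. EC50 as mean ± SD of three (TLR7) or four (TLR8) independent experiments.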

[1] = biological target: T2, Toll-like receptor 7 (Homo sapiens) (UniProt Q9NYK1); assay: Agonist activity at TLR7 in human PBMC assessed as IFNalpha stimulation at 10 uM
T2 sequence (whole entry): T1 sequence (Q9NYK1 whole entry)
Method in brief: (§1)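 IFNα secretion by hPBMCs across a μM dose range; MEC = lowest dose tested inducing cytokine, PC = dose giving highest level, PL = peak level at 10 μM. Data representative of one of three independent donors.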

[2] = biological target: Toll-like receptor 3 (Homo sapiens) (UniProt O15455); assay: Agonist activity at human TLR3 expressed in HEK293 cells by SEAP reporter gene assay
Sequence of Toll-like receptor 3 (Homo sapiens) (O15455 whole entry): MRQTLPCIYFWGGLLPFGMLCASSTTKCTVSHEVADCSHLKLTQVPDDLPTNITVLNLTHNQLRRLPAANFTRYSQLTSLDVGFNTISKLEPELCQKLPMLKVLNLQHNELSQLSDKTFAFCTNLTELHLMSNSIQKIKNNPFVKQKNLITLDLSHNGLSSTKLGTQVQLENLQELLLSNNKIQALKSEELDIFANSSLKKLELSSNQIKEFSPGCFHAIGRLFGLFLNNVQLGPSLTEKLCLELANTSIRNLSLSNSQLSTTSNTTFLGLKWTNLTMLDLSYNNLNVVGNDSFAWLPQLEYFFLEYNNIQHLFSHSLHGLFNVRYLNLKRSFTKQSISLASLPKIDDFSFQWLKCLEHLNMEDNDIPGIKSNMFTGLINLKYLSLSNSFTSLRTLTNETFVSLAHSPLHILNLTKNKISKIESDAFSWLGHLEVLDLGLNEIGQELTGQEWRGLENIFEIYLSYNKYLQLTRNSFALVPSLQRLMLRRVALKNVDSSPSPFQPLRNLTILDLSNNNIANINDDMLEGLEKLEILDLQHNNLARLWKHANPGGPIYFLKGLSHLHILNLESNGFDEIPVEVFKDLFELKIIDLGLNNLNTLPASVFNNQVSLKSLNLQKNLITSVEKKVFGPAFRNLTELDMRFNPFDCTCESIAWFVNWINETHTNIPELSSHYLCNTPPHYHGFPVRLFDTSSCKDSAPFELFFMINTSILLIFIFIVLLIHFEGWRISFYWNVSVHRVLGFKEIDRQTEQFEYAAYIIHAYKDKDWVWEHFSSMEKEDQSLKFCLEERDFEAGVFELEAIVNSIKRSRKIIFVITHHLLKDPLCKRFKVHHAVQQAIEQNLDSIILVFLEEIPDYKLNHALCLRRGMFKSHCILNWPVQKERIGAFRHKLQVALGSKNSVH

[3] = biological target: T2, Toll-like receptor 7 (Homo sapiens); assay: Agonist activity at TLR7 in human PBMC assessed as induction of plasmacytoid dendritic cell maturation by measuring increase in HLA-DR level at 0.1 uM after 6 hrs by flow cytometry relative to control
Method in brief: (§2)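 hPBMCs stimulated 6 h at a single 0.1 μM dose; HLA-DR, MHC-I, CD80 and CD86 on mDCs and pDCs measured by flow cytometry, expressed as fold change versus unstimulated cells. Mean ± SD of three independent experiments in three different donors.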

[4] = biological target: T3, Toll-like receptor 9 (Homo sapiens) (UniProt Q9NR96); assay: Agonist activity at human TLR9 expressed in HEK293 cells by SEAP reporter gene assay
T3 sequence (whole entry): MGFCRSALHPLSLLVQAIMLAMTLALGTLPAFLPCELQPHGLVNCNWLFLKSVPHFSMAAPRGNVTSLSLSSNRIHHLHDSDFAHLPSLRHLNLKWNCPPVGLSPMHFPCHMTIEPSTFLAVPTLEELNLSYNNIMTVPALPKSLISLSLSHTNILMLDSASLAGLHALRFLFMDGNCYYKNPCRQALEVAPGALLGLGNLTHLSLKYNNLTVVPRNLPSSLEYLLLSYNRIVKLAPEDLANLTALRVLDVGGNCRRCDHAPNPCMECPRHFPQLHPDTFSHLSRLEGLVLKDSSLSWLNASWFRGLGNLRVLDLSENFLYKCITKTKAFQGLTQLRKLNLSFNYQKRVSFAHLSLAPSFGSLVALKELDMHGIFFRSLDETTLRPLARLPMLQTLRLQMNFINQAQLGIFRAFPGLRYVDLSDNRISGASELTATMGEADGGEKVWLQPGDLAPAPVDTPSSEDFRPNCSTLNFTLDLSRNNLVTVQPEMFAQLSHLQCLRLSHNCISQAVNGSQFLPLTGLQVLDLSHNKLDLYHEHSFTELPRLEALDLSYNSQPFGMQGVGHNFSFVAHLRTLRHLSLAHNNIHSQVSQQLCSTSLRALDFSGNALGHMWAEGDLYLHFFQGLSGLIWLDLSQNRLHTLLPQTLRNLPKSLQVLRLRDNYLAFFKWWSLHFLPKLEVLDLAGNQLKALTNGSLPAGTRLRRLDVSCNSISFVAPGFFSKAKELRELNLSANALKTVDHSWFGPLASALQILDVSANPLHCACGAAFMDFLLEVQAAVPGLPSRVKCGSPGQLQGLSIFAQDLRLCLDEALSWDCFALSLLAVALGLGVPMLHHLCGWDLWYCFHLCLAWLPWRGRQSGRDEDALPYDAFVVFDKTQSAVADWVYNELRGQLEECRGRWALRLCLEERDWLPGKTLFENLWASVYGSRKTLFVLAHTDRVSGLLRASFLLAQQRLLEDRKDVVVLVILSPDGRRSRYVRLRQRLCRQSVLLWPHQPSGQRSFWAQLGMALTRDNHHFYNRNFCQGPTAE

[5] = biological target: T2, Toll-like receptor 7 (Homo sapiens); assay: Agonist activity at TLR7 in human PBMC assessed as induction of plasmacytoid dendritic cell maturation by measuring increase in MHC-1 level at 0.1 uM after 6 hrs by flow cytometry relative to control; method in brief: as §2
[6] = biological target: T2, Toll-like receptor 7 (Homo sapiens); assay: Agonist activity at TLR7 in human PBMC assessed as induction of plasmacytoid dendritic cell maturation by measuring increase in CD86 level at 0.1 uM after 6 hrs by flow cytometry relative to control; method in brief: as §2
[7] = biological target: T4, Toll-like receptor 8 (Homo sapiens) (UniProt Q9NR97); assay: Agonist activity at TLR8 in human PBMC assessed as TNFalpha level
T4 sequence (whole entry): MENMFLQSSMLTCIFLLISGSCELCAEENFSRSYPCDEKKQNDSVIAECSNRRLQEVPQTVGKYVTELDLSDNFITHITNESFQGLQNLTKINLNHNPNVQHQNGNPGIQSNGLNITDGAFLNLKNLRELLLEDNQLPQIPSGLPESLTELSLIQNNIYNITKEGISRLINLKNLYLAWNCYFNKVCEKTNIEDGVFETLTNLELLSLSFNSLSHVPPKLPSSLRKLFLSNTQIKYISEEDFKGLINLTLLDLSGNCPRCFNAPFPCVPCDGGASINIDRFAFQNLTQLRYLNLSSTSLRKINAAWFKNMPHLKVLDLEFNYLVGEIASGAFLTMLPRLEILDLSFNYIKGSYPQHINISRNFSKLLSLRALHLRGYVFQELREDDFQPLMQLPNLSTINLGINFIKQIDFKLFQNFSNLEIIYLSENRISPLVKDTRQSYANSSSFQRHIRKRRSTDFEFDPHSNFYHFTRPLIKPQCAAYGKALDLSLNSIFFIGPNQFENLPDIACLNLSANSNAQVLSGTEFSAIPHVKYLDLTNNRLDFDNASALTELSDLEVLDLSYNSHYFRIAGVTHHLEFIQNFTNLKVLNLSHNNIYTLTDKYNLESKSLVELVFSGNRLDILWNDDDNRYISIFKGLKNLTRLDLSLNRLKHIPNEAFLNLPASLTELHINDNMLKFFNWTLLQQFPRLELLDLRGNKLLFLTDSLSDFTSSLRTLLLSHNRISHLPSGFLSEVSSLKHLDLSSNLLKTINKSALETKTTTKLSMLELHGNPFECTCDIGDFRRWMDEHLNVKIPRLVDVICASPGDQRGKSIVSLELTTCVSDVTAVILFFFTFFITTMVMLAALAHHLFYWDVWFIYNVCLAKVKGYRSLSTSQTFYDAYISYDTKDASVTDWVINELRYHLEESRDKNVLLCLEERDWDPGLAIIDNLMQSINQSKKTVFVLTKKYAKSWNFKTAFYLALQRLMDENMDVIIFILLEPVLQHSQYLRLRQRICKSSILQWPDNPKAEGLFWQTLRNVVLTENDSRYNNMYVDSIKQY
Method in brief: (§3)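 TNFα secretion by hPBMCs across a μM dose range; MEC = lowest dose tested inducing cytokine, PC = dose giving highest level, PL = peak level at 10 μM. Data representative of one of three independent donors.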

[8] = biological target: T4, Toll-like receptor 8 (Homo sapiens); assay: Agonist activity at TLR8 in human PBMC assessed as TNFalpha level at 10 uM; method in brief: as §3
[9] = biological target: TLR7 and TLR8 (Homo sapiens) (UniProt Q9NYK1+Q9NR97); assay: Agonist activity at TLR7/TLR8 in human PBMC assessed as IFN alpha level; method in brief: as §1
[10] = biological target: T2, Toll-like receptor 7 (Homo sapiens); assay: Agonist activity at TLR7 in human PBMC assessed as induction of plasmacytoid dendritic cell maturation by measuring CD80 level at 0.1 uM after 6 hrs by flow cytometry; method in brief: as §2
[11] = biological target: T2, Toll-like receptor 7 (Homo sapiens); assay: Agonist activity at TLR7 in human PBMC assessed as induction of plasmacytoid dendritic cell maturation by measuring CD86 level at 0.1 uM after 6 hrs by flow cytometry; method in brief: as §2

Compound | pEC50 (Toll-like receptor 7) | Activity [1] [pg/mL] | Activity [2] | fold change (FC) [3] | Activity [4] | fold change (FC) [5] | fold change (FC) [6] | Activity [10] | Activity [11] | MEC [7] [µM] | Activity [8] [pg/mL] | ECmax [9] [µM] | MEC [9] [µM]
CCCCNc1nc(N)c2[nH]c(=O)n(CC3CCNCC3)c2n1 | 4.40 | 5980 |  |  |  |  |  |  |  |  |  |  | 
COCCOc1nc(N)c2[nH]c(=O)n(Cc3ccccc3)c2n1 | 5.93 | 1440 |  |  |  |  |  |  |  | 2 | 1660 | 0.08 | 0.08
CCC[C@@H](C)Oc1nc(N)c2[nH]c(=O)n(CC3CCNCC3)c2n1 | 4.45 | 6210 | inactive | 1.2 to 2.4 | inactive | 1.2 to 2.4 |  | inactive | inactive |  |  |  | 

Continued, in another order:

pEC50 (Toll-like receptor 7) | Activity [1] [pg/mL] | Activity [2] | fold change (FC) [3] | Activity [4] | fold change (FC) [5] | fold change (FC) [6] | Activity [10] | Activity [11] | Compound | MEC [7] [µM] | Activity [8] [pg/mL] | ECmax [9] [µM] | MEC [9] [µM]
4.70 | 5900 | inactive | 1.2 to 2.4 | inactive | 1.2 to 2.4 | 1.4 |  |  | CCCCOc1nc(N)c2[nH]c(=O)n(CC3CCNCC3)c2n1 |  |  |  | 
6.62 | 2640 |  | 1.7 to 2.3 |  | 1.7 to 2.3 |  |  |  | CCC[C@H](C)Oc1nc(N)c2[nH]c(=O)n(CCCCCC3CCNCC3)c2n1 |  |  |  | 
6.35 | 4680 |  | 1.7 to 2.3 |  | 1.7 to 2.3 |  |  |  | CCCCOc1nc(N)c2[nH]c(=O)n(CCCCCC3CCNCC3)c2n1 |  |  |  | 
